# Compound activity deposited in PubChem BioAssay by SRMLSC.
# Only a selection was taken, and hits are over-represented in it overall.
# PTEN del growth: suppresses growth of cells with PTEN deletion. 140,000 compounds, 1.2% hits. HCT116 PTEN-null viability, CellTiter-Glo, 60 h; stronger effect = lower value. viability, % at 10 µM;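 active means viability at or below a set limit, 4 SD under the median of all tested compounds, cut at about 3.7% in these data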;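 further: PTEN knockout HCT116 line with beta catenin targeted HCT116 as companion control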
# H69AR growth 86K: blocks growth of human H69AR lung tumor cells. H69AR lung tumor viability, ATP luminescence, 72 h; stronger effect = lower value. viability, % at 10 µM. 85,000 compounds, 6% hits. AID 598;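 active means viability at or below 40%; inactive means viability above 40%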;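 further: multidrug resistant small cell line overexpressing MRP-1 efflux transporter; 100% = mean luminescence of untreated control wells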
# HUVEC inhibit: human endothelial cell proliferation inhibition; HUVEC proliferation, CellTiter-Glo luminescence, 72 h; stronger effect = lower value; 86,000 compounds, 1.1% hits; viability, % at 10 µM (by protocol); AID 648;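 active means viability at or below 30%; inactive means viability above 30%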;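 further: 100% = median luminescence of DMSO-only cell control wells on each plate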
# Lung fibro prol: blocks proliferation of human lung fibroblasts; AID 719; LL 47 human lung fibroblast viability, ATP luminescence; stronger effect = lower value; viability, % at 10 µM; 85,000 compounds, 1.1% hits;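 active means viability at or below 50% in the single dose screen; inactive means viability above 50%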;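 further: compound exposure lasted 72 h before the ATP readout; 100% = median luminescence of untreated cell-only wells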
#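 material = human LL 47 lung fibroblast cells | dosing = compounds added from tenfold dosing solution, 0.1% DMSO final | timing = overnight cell rest, 72 h compound treatment at 37 °C | measured by = CellTiter-Glo luminescence measuring cellular ATP | evaluation = % viability versus median cells-only luminescence | control set = cell-only wells, no compound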
# bCat KO growth: beta-catenin-lacking colon tumor cell growth suppression. HCT116 beta-catenin knockout viability, CellTiter-Glo, 60 h; stronger effect = lower value. viability, % at 10 µM. 140,000 compounds, 1.5% hits;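 active means viability at or under a set limit, the compound median less 4 SD, cut at about 6% in these data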;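 further: 0% = Hyamine 1622 control at 20 µM and 100% = untreated cell control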
# Numbers without * were called inactive; nt = not tested or not shown.
SMILES,PTEN del growth,H69AR growth 86K,HUVEC inhibit,Lung fibro prol,bCat KO growth
O=C(N/N=C/c1ccc([N+](=O)[O-])o1)c1ccc(O)cc1,5,nt,nt,nt,3.2*
Cc1ccc(-n2c(C)cc(C(=O)CSc3n[nH]c(N)n3)c2C)cc1,60,32*,89,88,48
CCCCS/C(=C(/C#N)C(N)=O)c1cc2c([nH]1)CCCC2,23,5.2*,69,67,20
CC(NC(=S)Nc1c(Br)cccc1OC(F)F)C(C)(C)C (stereo not drawn),73,nt,nt,nt,66
CCc1nc2ccccc2c(=O)n1NC(=O)c1c(O)c2cccc3c2n(c1=O)CCC3,75,26*,95,95,71
COc1ccc(CCC(=O)Nc2nc3ccccc3[nH]2)cc1OC,94,90,93,100,103
O=C(Nc1ccc(Cl)cn1)c1cc2ccccc2o1,92,87,93,87,86
O=C1CCN(N=Nc2cccc(Cl)c2)N1,85,31*,82,101,83
O=C1C2CC=CCC2C(=O)N1Cc1ccccc1Cl (stereo not drawn),86,nt,nt,nt,84
COC(=O)c1ccccc1NC(=O)c1c(O)c2cccc3c2n(c1=O)CCC3,nt,105,116,104,nt
CCOC(=O)c1sc2ccc(S(=O)(=O)N3CC(C)CC(C)C3)cc2c1N (stereo not drawn),79,56,97,100,75
CCOc1ccc(OCC)c(NC(=O)CN2CCN(c3cccc(C)c3)C(C)C2)c1 (stereo not drawn),88,19*,63,76,32
CC(=O)c1c(C)[nH]c(C(=O)CSc2nc3ccccc3c(=O)n2CCCN2CCOCC2)c1C,58,66,86,81,59
c1ccc(-n2ncc3c2ncn2nc(CSc4nc5ccccc5s4)nc32)cc1,nt,29*,42,62,nt
CCCn1nc2cc(C(=O)NCCc3cccs3)ccc2c1OCC,108,nt,nt,nt,87
O=C1c2oc3ccccc3c(=O)c2C(c2ccc(Cl)cc2)N1c1ncccn1 (stereo not drawn),nt,89,99,101,nt
Fc1ccccc1-c1nc(NCCCN2CCOCC2)c2ccccc2n1,84,50,86,105,79
O=C(N/N=C/C=C/c1ccco1)c1cccnc1,85,85,98,105,89
CCOc1ccccc1N1CCN(C(=O)CCCc2nc3ccccc3s2)CC1,74,nt,nt,nt,85
Cc1cccc(-c2nc(CN3CCCC(C(=O)NC4CCCCC4)C3)c(C)o2)c1 (stereo not drawn),78,39*,60,109,73
O=C1c2[nH]nc(-c3ccccc3O)c2C(c2cccc(Cl)c2)N1Cc1ccco1 (stereo not drawn),49,0.8*,4.9*,88,62
O=C(N/N=C\c1ccccc1)c1sccc1-n1cccc1,97,nt,nt,nt,102
CCC(=O)N1c2ccc(S(=O)(=O)CCC(=O)NCc3cccs3)cc2CC1C (stereo not drawn),82,30*,76,90,82
COc1cc(C(=O)Nc2cccc(-c3nc4cc(C)ccc4o3)c2C)cc(OC)c1OC,112,73,84,82,89
CCOC(=O)c1cnn(-c2ccccc2)c1-n1cccc1C(=O)C(=O)Nc1ccccc1,88,nt,nt,nt,81
SMILES,PTEN del growth,H69AR growth 86K,HUVEC inhibit,Lung fibro prol,bCat KO growth
Cc1cc(Cl)ccc1NC(=O)NC1CCN(S(=O)(=O)c2ccc(F)cc2)CC1,73,39*,94,96,79
O=C(CSc1nnc2c3ccccc3c3ccccc3c2n1)Nc1ccccc1F,1.9*,nt,nt,nt,2.2*
COc1ccc(-c2coc3cc4oc(=O)c5ccccc5c4cc23)cc1F,6,nt,nt,nt,4.5*
COc1ccc(NC(=O)Nc2cccc([N+](=O)[O-])c2)cc1Cl,4,nt,nt,nt,5.0*
CCNc1nc(NCC)n2c(SC(C(=O)Nc3cc(C)ccc3OC)c3ccccc3)nnc2n1 (stereo not drawn),63,nt,nt,nt,65
O=C(CSc1nnnn1-c1cccc2c1CCCC2)N1CCCCC1,81,40*,87,96,93
CCOC(=O)C1=C(C)N(CCCC(=O)O)C(=O)NC1c1ccccc1OS(=O)(=O)c1ccc(C)cc1 (stereo not drawn),94,nt,nt,nt,99
Clc1ccc2c(N/N=C/c3ccc(Br)cc3)ccnc2c1,1.3*,nt,nt,nt,1.5*
COc1ccc(CCN2C(=O)CN(Cc3ccccc3)CC2=O)cc1OC,0.1*,nt,nt,nt,57
CCC(C)c1ccc(-c2cc(C(=O)OCC(=O)Nc3cc(C)on3)c3ccccc3n2)cc1 (stereo not drawn),80,9.5*,45,81,67
Cc1ccc(Cl)cc1N1CCN(CC(O)COCc2ccco2)CC1 (stereo not drawn),68,nt,nt,nt,71
Cc1ccc(-c2nc3cc(Cl)ccc3o2)cc1,92,54,88,98,94
Cc1ccc(C)c(OCC(O)CN2CCC(CN3C(=O)c4cccc5cccc(c45)C3=O)CC2)c1 (stereo not drawn),1.2*,nt,nt,nt,1.2*
CCOC(=O)c1ccc(N/C=C\C(=O)c2cccc(OC)c2)cc1,83,nt,nt,nt,76
Cc1ccc(C)c(NC(=O)CSc2nnc([C@@H]3CCCN3C(=O)OC(C)(C)C)o2)c1,98,97,98,99,100
Cc1ccc(-n2ncc3c(NCc4ccc5c(c4)OCO5)ncnc32)c(C)c1,60,28*,89,68,61
Cc1ccc(N2C(=O)C3C4C=CC(CNC(=S)Nc5cccc(Cl)c5)(O4)C3C2=O)cc1 (stereo not drawn),87,nt,nt,nt,91
COc1ccc(C)cc1NC(=O)CN1C(=O)c2cccc3cccc1c23,62,28*,47,55,76
Cc1ccc(C(c2nnnn2C2CCCC2)N2c3ccccc3CC2C)cc1 (stereo not drawn),49,nt,nt,nt,55
Cc1ccccc1CS(=O)(=O)c1nnc([C@H](Cc2ccccc2)NC(=O)OC(C)(C)C)o1,2.8*,1.2*,62,5.5*,3.5*
COc1cc(NC(=O)CSc2nc3ccccc3c(=O)n2C)ccc1NC(=O)c1ccco1,103,24*,50,71,98
CCOC(=O)C(C(C)=O)c1c(Br)c(O)c(O)c2c(C(=O)c3ccc(C)cc3)coc12 (stereo not drawn),1.7*,1.4*,60,10*,1.3*
O=C(NCC(c1cccs1)N1CCOCC1)c1cc([N+](=O)[O-])ccc1Cl (stereo not drawn),91,nt,nt,nt,87
N#Cc1ccccc1Cn1cc(/C=C/[N+](=O)[O-])c2ccccc21,1.4*,nt,nt,nt,2.1*
Cc1ccccc1/C=N/Nc1ccnc2cc(Cl)ccc12,7,nt,nt,nt,11
COc1ccc(-c2cc(C(=O)Nc3c(Cl)cc(Cl)cc3Cl)c3ccccc3n2)cc1OC,1.8*,nt,nt,nt,2.1*
CCOC(=O)c1cnc(SCC(=O)Nc2ccc(N3CCOCC3)c(Cl)c2)nc1N,80,94,113,103,86
COc1ccc2cc(C(=O)NCc3ccco3)c(=O)oc2c1,93,99,117,107,87
Cc1cc(=O)oc2ccc(OCC(=O)N3CCC(C)CC3)cc12,114,82,102,94,106
CCC1(C)C(Nc2c(C)cccc2C)=NC(=S)N1c1ccc(NC(C)=O)cc1 (stereo not drawn),100,nt,nt,nt,92
